Assay results taken from publication PMC10590554 (Drug Design, Development and Therapy, 2023).
Values joined by “and” are separate entries in the source; they are usually repeats but may differ in a detail not shown here. Equal values may be shown once. Read-outs that look alike come from different tables or passages of the source. Blank lines part the entries; values can stand above or below the compound they belong to.

Key:
[1] = cited from earlier work
[2] = co-administration with itraconazole; cited from earlier work
[3] = assay type: in vivo, Sprague-Dawley rats; details: rats
How it was run: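 Male Sprague-Dawley rats (220–260 g), acclimatised one week, fasted 12 h with free water, n=7/group. Single dose of vehicle (0.5% CMC-Na), simvastatin 2 mg/kg or itraconazole 15 mg/kg, then erlotinib 12 mg/kg in 0.5% CMC-Na by oral gavage 30 min later. Tail-vein blood taken into heparin at 0–24 h; plasma assayed by UPLC-MS/MS with tinidazole IS. Mean ± SD; ANOVA with Dunnett; Tmax by Wilcoxon signed-rank.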

[4] = tested on: CYP3A4; details: human microsomes and cDNA expressed human CYP enzymes; cited from earlier work
[5] = after oral administration; cited from earlier work
[6] = with ketoconazole (CYP3A4 inhibitor); cited from earlier work
[7] = Stability of erlotinib in rat plasma; assay type: in vitro ADME; details: various storage conditions, QC 8 and 800 ng/mL
How it was run: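 Blank rat plasma spiked with erlotinib QC at 8 and 800 ng/mL, five replicates per level. Held at room temperature 4 h, at −80°C for 60 days, or through 3 freeze-thaw cycles; processed samples held 4°C 24 h. Acetonitrile-tinidazole protein precipitation, then UPLC-MS/MS against a 5–1000 ng/mL 1/x²-weighted curve. Accuracy taken as measured/theoretical concentration ×100%.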

[8] = with flavoured water; cited from earlier work
[9] = with itraconazole, rats; cited from earlier work
[10] = with itraconazole, humans; cited from earlier work
[11] = itraconazole group vs erlotinib alone group, P<0.05
[12] = itraconazole group vs erlotinib alone group, not significant
[13] = simvastatin group vs erlotinib alone group, P>0.05

Compound: CC/C(=C(\c1ccccc1)c1ccc(OCCN(C)C)cc1)c1ccccc1 [tamoxifen]
- increase of Cmax of tamoxifen ([1]; combined with erlotinib vs single administration): 46%

Compound: N#CC1(c2ccc(NC(=O)c3cccnc3NCc3ccncc3)cc2)CCCC1 [apatinib]
- reduction of CL/F of apatinib [2]: 40%

- increase of AUC ([3]; 15 mg/kg itraconazole with 12 mg/kg erlotinib vs erlotinib alone, P<0.05): 32.3%
- decrease of CL/F [3, 11]: ~24.24% and 24.2%
- increase of AUC0-t [3, 11]: approximately 32.32%
- increase of AUC0-∞ [3, 11]: ~32.29%
- increase of Cmax [3, 11]: ~33.54% and 33.5%
- decrease of Vz/F [3, 12]: approximately 19.30%
- increase of t1/2 [3, 12]: ~5.33%
- AUC0-t, fold higher than erlotinib alone group ([3]; itraconazole group, P<0.05): approximately 1.32 fold
- AUC0-∞, fold higher than erlotinib alone group ([3]; itraconazole group, P<0.05): approximately 1.32 fold
- Cmax, fold higher than erlotinib alone group ([3]; itraconazole group, P<0.05): ~1.34 fold
- decrease of CL/F [3, 13]: approximately 6.06%
- increase of AUC0-∞ [3, 13]: ~9.50%
- increase of Cmax [3, 13]: ~3.80%
- increase of Vz/F [3, 13]: ~1.16%
- increase of t1/2 [3, 13]: ~7.56%
- Accuracy over all stability conditions [7]: 87.56–112.17%
Compound: C#Cc1cccc(Nc2ncnc3cc(OCCOC)c(OCCOC)cc23)c1 [Erlotinib, erlotinib]
- share of metabolism by CYP3A4 [4]: 70%
- reduction of AUC of erlotinib ([1]; combined with tamoxifen vs single administration): 54%
- eliminated via urine and feces route [5]: 91%
- increase of AUC of erlotinib [6]: 86%
- increase of Cmax of erlotinib [6]: 102%
- increase of AUC of erlotinib [8]: 200%
- increase of Cmax of erlotinib [8]: 95%

Compound: CCc1nc(C(N)=O)c(Nc2ccc(N3CCC(N4CCN(C)CC4)CC3)c(OC)c2)nc1NC1CCOCC1 [gilteritinib]
- increase of exposure of gilteritinib [9]: 1.4 fold
- increase of exposure of gilteritinib [10]: 2.2 fold
